The results in this text go back to ChEMBL document CHEMBL2331550, “Design, synthesis and structure-activity relationship of novel tricyclic benzimidazolone derivatives as potent 18 kDa translocator protein (TSPO) ligands” (Bioorg Med Chem, 2013).

Converted amounts (≈) assume the structure as drawn. Bounds are passed on as bounds.

Data set [1] in a line: Metabolic stability in rat liver S9 fraction assessed as compound remaining at 1 uM after 30 mins. The format is ADME, subcellular. Conditions: read-out: Stability.
The species named for another data set is Rattus norvegicus. Nature of the data set: Displacement of [3H]flumazenil from CBR in Sprague-Dawley rat cerebral cortex membrane at 10 uM after 1 hr by liquid scintillation counting analysis. In kind it is tissue-based. A digest of the protocol:
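Male SD rat cerebral cortex was homogenised in potassium phosphate buffer (200 mM KCl, 20 mM KOH, 20 mM KH2PO4, pH 7.4) and washed at 32,500×g. Membranes were incubated with 1.0 nM [3H]-flumazenil (final) and 10 µM test compound for 1 h at 25 °C, then GF/B-filtered and counted by scintillation. Nonspecific binding was taken with […]. Percent inhibition of specific binding was measured in duplicate.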

The next data set concerns the target Translocator protein (Rattus norvegicus, UniProt P16257). Nature of the data set: Displacement of [3H]PK11195 from TSPO in Sprague-Dawley rat kidney mitochondria after 1 hr by liquid scintillation counting analysis.
The nature of data set [2]: Metabolic stability in rat liver S9 fraction assessed as compound remaining at 10 uM after 30 mins. The following applies: read-out: Stability. The format is ADME, subcellular.
The target in data set [3] is Translocator protein (Rattus norvegicus) (UniProt P16257). Put plainly: Displacement of [3H]PK11195 from TSPO in Sprague-Dawley rat kidney mitochondria at 100 nM after 1 hr by liquid scintillation counting analysis.
The nature of data set [4]: Aqueous solubility of the compound at pH 2.5. In kind it is physicochemical.
Data set [5] can be described thus: Aqueous solubility of the compound at pH 7.4. In kind it is physicochemical.

Translocator protein, sequence (P16257 whole entry, looked up): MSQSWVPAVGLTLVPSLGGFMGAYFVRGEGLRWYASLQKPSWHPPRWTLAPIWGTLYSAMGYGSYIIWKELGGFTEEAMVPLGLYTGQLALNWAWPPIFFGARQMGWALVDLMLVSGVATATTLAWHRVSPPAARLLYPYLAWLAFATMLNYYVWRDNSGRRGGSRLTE
Translocator protein (Rattus norvegicus), sequence (P16257 whole entry, looked up): as above

With `CCCN(CCC)C(=O)Cn1c(=O)n2c3c(cc(-c4ccccc4)cc31)CCC2`, the remaining at 0.5 h, 1 µM in data set [1] was found to be 1%. Besides, in the data set filed under Rattus norvegicus, the inhibition stood at 11%. The affinity at Translocator protein corresponds to a Ki of 1.7 nM.
For `CN(Cc1ccccc1)C(=O)Cn1c(=O)n2c3c(cc(-c4ccccc4)cc31)CCC2`, in that order: 1%, 72% and 0.23 nM.
In the case of `O=C(Cn1c(=O)n2c3c(cc(-c4ccccc4)cc31)CCC2)Nc1ccccc1`, the remaining at 0.5 h, 1 µM in data set [1] came out at 62%. In the data set listed under Rattus norvegicus, the inhibition stood at 27%. In addition, on Translocator protein, the affinity, expressed as Ki, was 33 nM.
`CN(C(=O)Cn1c(=O)n2c3c(cc(-c4cccc(C(F)(F)F)c4)cc31)CCC2)c1ccccc1`: in data set [1], the remaining at 0.5 h, 1 µM was 0%.
Take `COc1ccc(N(C)C(=O)Cn2c(=O)n3c4c(cc(-c5ccccc5)cc42)CCC3)cc1`: in data set [2], the remaining at 0.5 h, 10 µM was 0%. For the same compound, the inhibition in the data set filed under Rattus norvegicus was found to be 3%. Affinity on Translocator protein was put at a Ki of 0.73 nM.
As for `CN(C(=O)Cn1c(=O)n2c3c(cc(-c4ccccc4)cc31)CCC2)c1ccccn1`, in data set [1], the remaining at 0.5 h, 1 µM amounted to 0%. In addition, the inhibition in the data set listed under Rattus norvegicus was 34%. In addition, the Ki on Translocator protein is 2.5 nM.
For `CN(C(=O)Cn1c(=O)n2c3c(cc(-c4ccccc4)cc31)CCC2)c1cccc(Cl)c1` the same measures were 0%, 3% and 0.44 nM.
For `CN(C(=O)Cn1c(=O)n2c3c(cc(-c4ccccc4)cc31)CCCC2)c1ccccc1`, in that order: 1%, 30% and 0.32 nM.
In data set [3], `CN(C(=O)Cn1c(=O)n(C)c2ccc(-c3ccccc3)cc21)c1ccccc1` returned an inhibition of 100%.
Consider `COc1cccc(-c2cc3c4c(c2)n(CC(=O)N(C)c2ccccc2)c(=O)n4CCC3)c1`, for which the remaining at 0.5 h, 1 µM in data set [1] was found to be 1%.
On to `CN(C(=O)Cn1c(=O)n2c3c(cc(Nc4cccnc4)cc31)CCC2)c1ccccc1`, for which the solubility in data set [4] is above 1000 µg/mL; in data set [5], 4 µg/mL (≈ 9.67 µM). In addition, the remaining at 0.5 h, 1 µM in data set [1] stood at 41%.
For the compound `CN(C(=O)Cn1c(=O)n2c3c(cc(-c4cccnc4)cc31)CCC2)c1ccccc1`, in data set [2], the remaining at 0.5 h, 10 µM was 0%.
On to `CN(C(=O)Cn1c(=O)n2c3c(cc(-c4ccccc4)cc31)CCC2)c1cccnc1`, for which the remaining at 0.5 h, 1 µM in data set [1] was 0%. This compound also came in with an inhibition in the data set listed under Rattus norvegicus of 36%. The compound further displayed a Ki on Translocator protein of 2.1 nM.
Consider `CN(C(=O)Cn1c(=O)n2c3c(cc(Br)cc31)CCC2)c1ccccc1`, for which the remaining at 0.5 h, 10 µM in data set [2] came out at 0%.
On to `COc1cccc(N(C)C(=O)Cn2c(=O)n3c4c(cc(-c5ccccc5)cc42)CCC3)c1`, for which the remaining at 0.5 h, 1 µM in data set [1] is 0%. In addition, in the data set listed under Rattus norvegicus, the inhibition is 6%. Further, on Translocator protein, the inhibitory constant (Ki) came out at 0.28 nM.
Turning to `CN(C(=O)Cn1c(=O)n2c3c(cccc31)CCC2)c1ccccc1`, the remaining at 0.5 h, 10 µM in data set [2] turned out to be 0%.
Regarding `CN(C(=O)Cn1c(=O)n2c3c(cc(-c4ccccc4)cc31)CCC2)c1ccccc1`, in data set [1], the remaining at 0.5 h, 1 µM was 12%. This compound also gave an inhibition in the data set listed under Rattus norvegicus of 14%. Further, the inhibitory constant (Ki) on Translocator protein was determined as 0.94 nM.
As for `CN(C(=O)Cn1c(=O)n2c3c(cc(-c4ccccc4)cc31)OCC2)c1ccccc1`, the remaining at 0.5 h, 1 µM in data set [1] is 1%. In addition, in the data set filed under Rattus norvegicus, the inhibition was found to be 68%. Further, the affinity on Translocator protein corresponds to a Ki of 0.21 nM.
For the compound `COc1ccc(-c2cc3c4c(c2)n(CC(=O)N(C)c2ccccc2)c(=O)n4CCC3)cc1`, the remaining at 0.5 h, 10 µM in data set [2] amounted to 2%.
In the case of `CN(C(=O)Cn1c(=O)n2c3c(cc(-c4ccccn4)cc31)CCC2)c1ccccc1`, the remaining at 0.5 h, 1 µM in data set [1] was determined as 0%.
For the compound `CN(C(=O)Cn1c(=O)n2c3c(cc(-c4ccccc4)cc31)CCC2)c1ccncc1`, in data set [1], the remaining at 0.5 h, 1 µM is 0%. The compound also yielded an inhibition in the data set filed under Rattus norvegicus of 24%. For the same compound, the Ki at Translocator protein was determined as 15 nM.
As to `CN(C(=O)Cn1c(=O)n2c3c(cc(-c4ccncc4)cc31)CCC2)c1ccccc1`, the remaining at 0.5 h, 1 µM in data set [1] worked out at 3%.
On to `CN(C(=O)Cn1c(=O)n2c3c(cc(-c4ccc(C(F)(F)F)cc4)cc31)CCC2)c1ccccc1`, for which the remaining at 0.5 h, 1 µM in data set [1] came out at 0%.
In the case of `CN(C(=O)Cn1c(=O)[nH]c2ccc(-c3ccccc3)cc21)c1ccccc1`, the inhibition in data set [3] stood at 86%.
Consider `CN(C(=O)Cn1c(=O)n2c3c(cc(-c4ccccc4)cc31)CCC2)c1ccc(Cl)cc1`, for which the remaining at 0.5 h, 1 µM in data set [1] turned out to be 0%. Moreover, the inhibition in the data set listed under Rattus norvegicus was found to be 4%. On Translocator protein, this compound displayed a Ki of 0.13 nM.
